KCNQ1 block: blocks the human KCNQ1 potassium channel; P51787; CHO-K1 KCNQ1, FluxOR thallium flux fluorescence; hits give high values; B-score at 10 µM; actives 1.3% (n = 310,000);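 active means compounds whose thallium flux B-score, printed positive for inhibition, exceeds three library SD while starting fluorescence stays within three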;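 further: channel opened by potassium depolarization with thallium stimulus after 20 min compound exposure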
KCNK9 inh: inhibitors of human KCNK9 two-pore domain potassium channel; HEK293 KCNK9, FluxOR thallium flux fluorescence; hits give low values; B-score at 10 µM; actives 1.2% (n = 310,000); AID 488922;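 active means ratio B-score over 3 SD below the library mean, with starting fluorescence within 5 SD of its mean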;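 further: negative B-score means less thallium flux so channel inhibition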
KCNQ1 act: potentiators or activators of human KCNQ1 potassium channel; AID 2648; B-score at 10 µM; P51787; CHO-K1 KCNQ1, thallium flux FluxOR fluorescence; hits give high values; actives 0.35% (n = 310,000);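 active means fluorescence ratio B-score, a plate-corrected score, at least three library SD, with initial intensity B-score within 5 SD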
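System: CHO-K1 cells stably expressing KCNQ1 / Medium: assay buffer for compound exposure, DMSO matched across wells / Reagent: thallium- and potassium-containing depolarizing buffer / Compound: one concentration, matched DMSO / Incubation: 20 min compound pretreatment at room temperature / Measured by: kinetic FluxOR fluorescence, 10 s baseline plus 110 s post-stimulus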
KCNK3 block: human KCNK3 channel inhibition, primary screen. O14649. CHO-KCNK3 thallium flux, FluxOR fluorescence; hits give low values. B-score at 10 µM. actives 0.84% (n = 340,000);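 active means B-score under library mean minus 4 SD, starting fluorescence ratio at most library mean plus 5 SD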;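 further: more negative B-score means stronger inhibition of thallium flux through KCNK3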
Target sequence (O14649 whole entry, looked up): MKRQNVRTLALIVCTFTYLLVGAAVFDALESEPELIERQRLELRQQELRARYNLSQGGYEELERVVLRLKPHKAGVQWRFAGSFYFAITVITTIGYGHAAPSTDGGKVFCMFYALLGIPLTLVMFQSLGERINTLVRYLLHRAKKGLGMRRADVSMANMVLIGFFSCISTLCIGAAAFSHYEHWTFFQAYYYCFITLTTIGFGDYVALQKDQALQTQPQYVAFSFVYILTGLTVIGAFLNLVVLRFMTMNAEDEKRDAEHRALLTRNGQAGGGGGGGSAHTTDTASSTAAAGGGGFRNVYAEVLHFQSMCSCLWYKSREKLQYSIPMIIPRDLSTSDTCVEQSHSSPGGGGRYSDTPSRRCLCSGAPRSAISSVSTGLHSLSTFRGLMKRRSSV
hERG rescue: compounds protecting human hERG from proarrhythmic drug block; Q12809; CHO-hERG, FluxOR thallium flux, dofetilide IC70 present; activation (rescue from dofetilide block), less the hit threshold, % at 10 µM; actives 0.51% (n = 310,000);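 active means activation above the mean of controls blocked by dofetilide plus 5 SD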;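 further: thallium influx through hERG after potassium depolarization seen as dye fluorescence rise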
* = called active by the depositor; i = inactive; . = not tested or not shown. In the library only some 3.1% were active in any assay of this set; here they are far more common.

SMILES	KCNQ1 block	KCNK9 inh	KCNQ1 act	KCNK3 block	hERG rescue
CC(C)CCN1C(=O)c2ccc(C(=O)Nc3cc(C(=O)O)cc(C(=O)O)c3)cc2C1=O	i	i	i	i	-4
CCOc1cccc2sc(N(CCN(C)C)C(=O)c3cc4ccccc4cc3OC)nc12	9*	i	i	i	-11
CC(=O)C1CCC2C3CCC4CC(=O)CCC4(C)C3C(C)(O)CC12C (configuration not stated)	.	.	.	i	.
NC(=O)CN1CCN(c2cccc(Cl)c2)CC1	i	i	i	i	-11
COc1cccc(C(C)NC(=O)Nc2cc(Cl)ccc2OC)c1 (configuration not stated)	i	i	i	i	-12
Cc1nn(C(C)(C)C)c(OC(=O)c2ccc3c(c2)OCO3)c1S(=O)(=O)c1ccccc1	i	i	i	-10*	-9
CC1(C)CCC(=O)N2CC[C@H]3C[C@H](OC(=O)Nc4ccc5c(c4)OCO5)C[C@@H]1[C@H]32	i	-8*	i	i	-9
CCc1ccc(C(=O)CSC2=C(C#N)C(c3ccco3)C(C(C)=O)=C(C)N2)cc1 (configuration not stated)	i	-11*	i	.	-10
O=S(=O)(/N=C(/Nc1cccnc1Cl)c1ccccc1)c1ccccc1	.	.	.	i	.
Cc1cc(N/N=C/c2cccc(Cl)c2)nc(-n2nc(C)cc2C)n1	i	-8*	i	i	-9
Cc1ccccc1CN(CC1CCC(C(=O)O)CC1)C(=S)Nc1ccccc1F (configuration not stated)	i	i	i	i	-2
CCCCOC(=S)NC(=O)c1sc2ccccc2c1Cl	i	i	53*	i	31*
CCOC(=O)Cn1c(S(=O)(=O)Cc2ccc(Cl)cc2)nc(-c2ccccc2)c1-c1ccccc1	i	-6.8*	i	i	-12
Cc1ncsc1C(=O)N1N=C2/C(=C/c3ccccc3)CCCC2C1c1ccccc1 (configuration not stated)	7*	-7.6*	i	i	-17
Cc1ccccc1OCC(=O)Nc1cccc(C(=O)O)c1	i	i	i	i	5.5*
CCCCc1c(C)nc2ccc(Br)cc2c1SCCC#N	i	-7.7*	i	.	-10
Cc1ccc(S(=O)(=O)N2CCC(C(=O)N/N=C/c3cccn3C)CC2)cc1	.	.	.	i	.
CC(C)Oc1ccc(Cc2cnc(N)nc2N)cc1	i	i	i	i	-12
CC1CCCCC1n1c(=S)[nH]c2ccccc2c1=O (configuration not stated)	i	i	19*	i	1
C=CCn1c(=S)[nH]c2nc3c(cc2c1=O)CCCC3	i	i	9*	i	5.9*
COc1ccc(/C=C/C(=O)NCCCc2ccccc2)cc1	i	i	i	i	-7
CCC(C)Nc1nc(N)c([N+](=O)[O-])c(Nc2ccccc2OC)n1 (configuration not stated)	i	-7.9*	i	i	-5
COCCNC(=O)c1cc2cc3ccc(OC)cc3nc2o1	i	i	i	i	-4
Cn1c(=O)c(NCCO)c2c3c(cccc31)C(=O)c1ccccc1-2	25*	i	i	i	-47
COc1cc(C2(c3ccc(O)c(OC)c3)C(=O)Nc3c(C)cc(Br)cc32)ccc1O	i	i	9*	i	-9
SMILES	KCNQ1 block	KCNK9 inh	KCNQ1 act	KCNK3 block	hERG rescue
COc1ccccc1-n1c(=S)sc2c(=O)n(Cc3ccco3)c(SC)nc21	9*	i	i	i	-13
Cc1ccc(S(=O)(=O)N(CC(=O)NCC2CCCO2)Cc2cccc(C)c2)cc1 (configuration not stated)	i	i	i	i	-11
CN(C)C(=N)c1n[nH]nc1SCc1ccc(Cl)c(Cl)c1	i	i	i	i	-11
Cn1cc([N+](=O)[O-])c(C(=O)NC2CCCCCC2)n1	i	i	i	i	-8
CCOC(=O)c1sc(=NC(=O)c2cccc(C)c2)n(C)c1C	i	i	i	i	5.7*
N=C1/C(=C\c2ccc(-c3ccc(C(=O)O)cc3)o2)C(=O)N=C2SC=C(c3ccccc3)N12	i	i	i	i	-17
N#C/C(=C/c1ccc(N2CCOCC2)o1)C(=O)NC1CCCCC1	7*	i	i	i	-24
CNC(=O)c1ccc(NC(=O)C2CCN(c3ncnc4sc(C)c(C)c34)CC2)cc1	i	i	i	i	0
CC1=CC2=NC(=O)/C(=C\c3cccn3CCOc3cc(C)cc(C)c3)C(=N)N2O1	i	-7.9*	i	i	-5
COc1ccc(NC(=O)c2sc(SC)nc2N)cc1	i	i	i	i	5.1*
Cc1sc2ccccc2c1CNC[C@H]1O[C@@H](n2cnc(C(N)=O)n2)[C@H](O)[C@@H]1O	.	.	.	i	.
O=S(=O)(c1ccccc1)N1CCN(Cc2cc3c(cc2Br)OCCO3)CC1	.	.	.	i	.
Nc1nonc1-n1nnc(C(=O)N/N=C/c2cccc(Cl)c2Cl)c1CN1CCCC1	i	i	i	i	40*
O=C(NC(=S)NCCC1=CCCCC1)c1ccco1	i	i	27*	i	30*
CCOC(=O)c1ccc(N2C(=O)c3n[nH]c(C)c3C2c2ccc(O)cc2)cc1 (configuration not stated)	i	-7.1*	i	i	-6
O=[N+]([O-])c1cccc(-n2nnnc2CN2CCCC2)c1	i	i	i	i	3
COc1ccc([C@H]2/C=C\CN(S(=O)(=O)c3ccc4ccccc4c3)[C@@H](C)C(=O)N2Cc2ccc(F)cc2)cc1	i	-7.8*	i	i	-18
COC(=O)COc1ccc2c(c1)O/C(=C\c1ccco1)C2=O	i	i	i	i	-7
Cc1ccccc1-c1nc(S(=O)(=O)c2ccc(Br)cc2)c(NCc2cccnc2)o1	i	i	i	-9.1*	-17
O=C(NCC1CCCO1)C1CC1(c1ccccc1)c1ccccc1 (configuration not stated)	i	i	i	i	-5
Cc1ccc(-n2ncc3c2CCCC3NC(=O)CCc2c(C)noc2C)cc1C (configuration not stated)	i	i	i	i	-5
CC12c3ccccc3C(c3ccccc31)C1C(=O)N(c3cccnc3)C(=O)C12 (configuration not stated)	i	-7.6*	i	i	-8
O=C(O)CCC(=O)N1N=C(c2ccccc2)CC1c1ccc2c(c1)OCO2 (configuration not stated)	i	i	i	i	-5
CCN(CC)CCNc1ncnc2c1sc1nc(N3CCCC3)c3c(c12)CC(C)(C)OC3	i	i	8*	i	-14
COc1ccc(N2CCN(CC(=O)Nc3c(C)cc(C)cc3C)CC2)cc1	i	i	i	i	-5
Cc1ccc(C([O-])=C(C(=S)NCc2ccccc2)[n+]2cccc(CO)c2)cc1[N+](=O)[O-]	.	.	.	i	.

High-throughput results deposited in PubChem BioAssay by Johns Hopkins Ion Channel Center.
